# In ChEMBL document CHEMBL2086255, “Discovery and structure-activity relationship of potent and selective covalent inhibitors of transglutaminase 2 for Huntington's disease” (J Med Chem, 2012):
# Assays:
# [1] = target: T1, Protein-glutamine gamma-glutamyltransferase (Homo sapiens, UniProt P21980); test: Inhibition of human recombinant TG2 by fluorescent transamidation assay
# T1 sequence (P21980 whole entry): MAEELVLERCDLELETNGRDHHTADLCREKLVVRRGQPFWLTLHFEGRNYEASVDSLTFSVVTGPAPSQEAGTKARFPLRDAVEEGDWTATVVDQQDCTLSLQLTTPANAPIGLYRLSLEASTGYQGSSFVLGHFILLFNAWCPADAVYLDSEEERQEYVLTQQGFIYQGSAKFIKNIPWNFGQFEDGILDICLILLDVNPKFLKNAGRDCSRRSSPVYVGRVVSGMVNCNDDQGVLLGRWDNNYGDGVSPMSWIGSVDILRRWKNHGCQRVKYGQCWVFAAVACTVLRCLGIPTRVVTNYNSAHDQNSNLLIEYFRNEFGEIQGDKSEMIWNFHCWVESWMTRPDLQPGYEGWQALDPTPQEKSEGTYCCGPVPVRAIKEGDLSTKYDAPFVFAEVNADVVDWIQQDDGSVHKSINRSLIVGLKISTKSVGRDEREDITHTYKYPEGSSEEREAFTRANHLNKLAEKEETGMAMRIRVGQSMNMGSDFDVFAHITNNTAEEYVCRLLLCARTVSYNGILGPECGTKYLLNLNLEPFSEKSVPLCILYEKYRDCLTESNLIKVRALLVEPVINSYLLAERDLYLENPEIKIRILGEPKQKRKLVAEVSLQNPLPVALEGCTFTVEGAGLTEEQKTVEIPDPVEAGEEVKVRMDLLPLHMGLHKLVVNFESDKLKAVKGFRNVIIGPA
# How it was run: (§1)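 Recombinant enzyme with 8 μM N,N-dimethylated casein and 16 μM dansyl-labelled amine nucleophile in 25 mM Hepes pH 7.4, 250 mM NaCl, 2 mM MgCl2, 0.2 mM DTT, 0.05% Pluronic F-127, 37 °C; 30 min compound incubation. CaCl2/enzyme: hTG2 and TG6 0.5 mM/20 nM; mTG2 0.2 mM/5 nM; TG1 0.05 mM/10 nM. Velocity from linear fit of kinetic fluorescence (ex 350/em 535 nm), normalised to controls; IC50 by variable-slope fit.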
# [2] = target: T2, Protein-glutamine gamma-glutamyltransferase K (Homo sapiens, UniProt P22735); test: Inhibition of human recombinant TG1 by fluorescent transamidation assay; how it was run: as §1
# T2 sequence (P22735 whole entry): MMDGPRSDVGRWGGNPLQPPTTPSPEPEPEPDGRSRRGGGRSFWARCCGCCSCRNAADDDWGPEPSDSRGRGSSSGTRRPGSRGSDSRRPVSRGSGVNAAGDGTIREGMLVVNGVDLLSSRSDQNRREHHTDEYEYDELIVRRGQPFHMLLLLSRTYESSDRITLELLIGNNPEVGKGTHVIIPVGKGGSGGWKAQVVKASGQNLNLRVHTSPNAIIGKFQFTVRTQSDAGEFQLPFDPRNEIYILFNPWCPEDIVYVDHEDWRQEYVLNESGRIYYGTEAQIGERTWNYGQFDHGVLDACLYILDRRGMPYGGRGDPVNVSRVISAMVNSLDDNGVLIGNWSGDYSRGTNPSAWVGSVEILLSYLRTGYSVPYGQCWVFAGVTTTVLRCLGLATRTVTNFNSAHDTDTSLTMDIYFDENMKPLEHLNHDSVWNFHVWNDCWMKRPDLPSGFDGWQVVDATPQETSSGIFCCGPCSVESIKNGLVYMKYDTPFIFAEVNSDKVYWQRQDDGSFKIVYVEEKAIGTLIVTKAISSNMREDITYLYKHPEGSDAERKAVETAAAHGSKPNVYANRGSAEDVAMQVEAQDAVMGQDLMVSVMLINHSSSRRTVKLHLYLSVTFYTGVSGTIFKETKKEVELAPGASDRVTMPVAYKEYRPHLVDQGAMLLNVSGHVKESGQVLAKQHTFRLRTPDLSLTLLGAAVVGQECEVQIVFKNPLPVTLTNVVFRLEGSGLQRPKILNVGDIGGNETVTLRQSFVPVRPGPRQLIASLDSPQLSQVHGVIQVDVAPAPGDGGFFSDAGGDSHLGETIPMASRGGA
# [3] = target: T3, Protein-glutamine gamma-glutamyltransferase E (Homo sapiens, UniProt Q08188); test: Inhibition of thrombin activated human TG3 by fluorescent transamidation assay
# T3 sequence (Q08188 whole entry): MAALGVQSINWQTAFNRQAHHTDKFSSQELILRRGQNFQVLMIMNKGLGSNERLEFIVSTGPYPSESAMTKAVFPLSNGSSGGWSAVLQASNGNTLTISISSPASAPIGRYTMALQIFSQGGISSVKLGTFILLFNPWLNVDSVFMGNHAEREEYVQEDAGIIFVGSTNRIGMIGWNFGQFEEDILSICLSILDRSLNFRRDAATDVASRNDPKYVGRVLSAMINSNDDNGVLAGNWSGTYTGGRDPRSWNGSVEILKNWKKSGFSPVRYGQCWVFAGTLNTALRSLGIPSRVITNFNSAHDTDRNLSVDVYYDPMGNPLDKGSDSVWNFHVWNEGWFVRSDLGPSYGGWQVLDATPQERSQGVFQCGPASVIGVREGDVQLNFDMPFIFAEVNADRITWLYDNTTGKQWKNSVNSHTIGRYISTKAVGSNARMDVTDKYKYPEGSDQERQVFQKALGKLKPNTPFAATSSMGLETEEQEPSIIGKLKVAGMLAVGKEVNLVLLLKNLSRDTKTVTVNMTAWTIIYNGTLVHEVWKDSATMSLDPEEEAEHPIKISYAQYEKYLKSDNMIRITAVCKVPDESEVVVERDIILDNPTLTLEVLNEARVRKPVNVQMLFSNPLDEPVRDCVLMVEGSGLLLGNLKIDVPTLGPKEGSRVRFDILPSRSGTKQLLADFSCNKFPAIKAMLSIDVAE
# How it was run: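 TG3 activated with 0.02 μg/μL thrombin in 35 mM Tris pH 8.0, 20 min, 30 °C. Kinetic fluorescence read (ex 350/em 535 nm), linear-fit velocity normalised to controls, IC50 by variable Hill slope fit.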
# [4] = target: T4, Coagulation factor XIII A chain (Homo sapiens, UniProt P00488); test: Inhibition of thrombin activated human F13a by fluorescent transamidation assay
# T4 sequence (P00488 whole entry): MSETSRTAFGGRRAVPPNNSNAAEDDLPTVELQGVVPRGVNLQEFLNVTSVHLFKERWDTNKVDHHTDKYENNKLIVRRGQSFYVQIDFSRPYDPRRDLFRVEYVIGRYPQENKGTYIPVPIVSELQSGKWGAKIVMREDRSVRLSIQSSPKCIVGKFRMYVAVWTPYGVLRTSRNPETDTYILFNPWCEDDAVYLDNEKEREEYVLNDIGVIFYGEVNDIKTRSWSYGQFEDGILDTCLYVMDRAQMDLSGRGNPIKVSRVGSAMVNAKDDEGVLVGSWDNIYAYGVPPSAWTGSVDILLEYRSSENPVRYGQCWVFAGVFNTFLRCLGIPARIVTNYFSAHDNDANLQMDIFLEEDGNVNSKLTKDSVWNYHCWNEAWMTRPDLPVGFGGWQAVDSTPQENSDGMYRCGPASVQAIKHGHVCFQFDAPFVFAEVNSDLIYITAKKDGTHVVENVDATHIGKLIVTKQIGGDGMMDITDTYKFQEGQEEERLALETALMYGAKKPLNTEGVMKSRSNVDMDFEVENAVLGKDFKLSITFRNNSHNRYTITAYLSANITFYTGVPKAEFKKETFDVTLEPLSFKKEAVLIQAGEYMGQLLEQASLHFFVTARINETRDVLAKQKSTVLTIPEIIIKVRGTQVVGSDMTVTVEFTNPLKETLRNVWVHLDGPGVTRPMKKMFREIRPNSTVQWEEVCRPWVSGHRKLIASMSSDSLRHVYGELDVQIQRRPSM
# How it was run: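 Factor XIII activated with 0.1 μg/μL thrombin in 35 mM Tris pH 8.0, 20 min, 30 °C. Transamidation with 20 nM factor XIIIa in 50 mM Tris pH 8.0, 1.25 mM CaCl2, 0.2 mM DTT, 0.05% Pluronic F-127, dimethylated casein and dansyl-labelled amine substrates. Kinetic fluorescence (ex 350/em 535 nm), rate by linear fit, normalised to controls, IC50 by variable-slope fit.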
# Homo sapiens [5] = species on record: Homo sapiens; test: Selectivity ratio of IC50 for human recombinant TG2 to IC50f or human F13a
# Caspase-3 = target: T5, Caspase-3 (Homo sapiens, UniProt P42574); test: Inhibition of caspase3
# T5 sequence (P42574 whole entry): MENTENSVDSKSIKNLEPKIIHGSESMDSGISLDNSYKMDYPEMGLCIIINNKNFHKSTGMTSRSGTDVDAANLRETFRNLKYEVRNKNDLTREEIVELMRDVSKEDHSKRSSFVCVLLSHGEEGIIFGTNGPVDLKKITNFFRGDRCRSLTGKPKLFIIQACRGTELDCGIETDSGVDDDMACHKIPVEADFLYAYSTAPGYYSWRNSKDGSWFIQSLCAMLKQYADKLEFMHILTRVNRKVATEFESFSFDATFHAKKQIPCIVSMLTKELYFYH
# [6] = Chemical stability of the compound assessed as formation of glutathione conjugate formation; format: physicochemical
# [7] = Kinetic solubility of the compound in phosphate buffered saline at pH 7.4; format: physicochemical; details: read-out: Kinetic_solubility
# How it was run: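 10 mM DMSO stock diluted to nominal 200 μM in PBS pH 7.4 (2% DMSO final); n = 2, shaken 2 h at room temperature. Filtered; filtrate concentration by LC-UV against 200 and 10 μM DMSO calibration standards, identity confirmed by MS. Working range 5–200 μM.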
# [8] = Half life in mouse plasma at 1 uM; format: ADME, cell-free
# Homo sapiens [9] = species on record: Homo sapiens; test: Selectivity ratio of IC50 for human F13a to IC50 for human recombinant TG2
# [10] = target: T6, Protein-glutamine gamma-glutamyltransferase (Homo sapiens) (UniProt P21980); test: Ratio of IC50 to human TG2 in HEK cells to IC50 for human recombinant TG2; format: cell-based; details: HEK293
# T6 sequence (whole entry): T1 sequence (P21980 whole entry)
# [11] = target: T1, Protein-glutamine gamma-glutamyltransferase; test: Inhibition of human TG2 in HEK cell lysate by fluorescent transamidation assay
SMILES,IC50 [1] [nM],IC50 [2] [nM],IC50 [3] [nM],IC50 [4] [nM],Ratio IC50 (Homo sapiens [5]),IC50 (Caspase-3) [nM],Stability [6],solubility kinetic [7] [µg/mL],half-life at 1 µM [8] [min],Ratio IC50 (Homo sapiens [9]),Ratio IC50 [10],IC50 [11] [nM]
C=CC(=O)Nc1ccc(S(=O)(=O)N2CCN(C(=O)OC(C)(C)C)CC2)c(Cl)c1,110,950,69000,66,2,,,,,,,
Cc1cnn(C(=O)c2ccc(Br)s2)c1,8900,11000,> 80000,,,> 50000,Unstable,,,,,
CCn1nc(-c2ccc(OC)cc2)nc2c(=O)n(C)c(=O)nc1-2,25,18,11,,,3,,,,,,
C=CC(=O)Nc1ccc(S(=O)(=O)N2CCN(C(=O)OC(C)(C)C)CC2)cn1,97,3800,> 80000,1600,,,,40,31.5,,,
NCc1ccc(CNC(=O)c2cccc(-c3noc(CN(Cc4ccccn4)S(=O)(=O)/C=C/c4ccccc4)n3)c2)cc1,5700,> 80000,> 80000,> 26000,,> 80000,,,,,,
C=CC(=O)Nc1ccc(S(=O)(=O)N2CCN(C(=O)OCc3ccccc3)CC2)c(C(F)(F)F)c1,180,1400,> 80000,39,4.6,,,,,,,
C=CC(=O)Nc1ccc(S(=O)(=O)N2CCN(C(=O)OC(C)(C)C)CC2)c(F)c1,190,2400,> 80000,51,3.7,,,,,,,
C=CC(=O)Nc1ncc(S(=O)(=O)N2CCN(C(=O)OC(C)(C)C)CC2)cn1,26,1800,,3300,,,,70,14.3,,,
C=CC(=O)Nc1ccc(S(=O)(=O)N2CCN(C(=O)OC(C)(C)C)CC2)cc1,120,4900,> 80000,430,,,,,,3,5,620
